Screening data (PubChem)
This is a sample that favours compounds with a hit; in the whole collection about 2% have one here.
Statin myotox sup: suppression of simvastatin myotoxicity; C2C12 myotubes + simvastatin, ATP luminescence, 48 h; scaled: DMSO 0, geranylgeraniol control 100; rescue of ATP level, % at 7.49 µM; 0.78% of 330,000 active; AID 602340;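 active = mean ATP rescue above about 67%, or every replicate alone reaching that limit, limit read from the data, passing the limit was not always enough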;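 also: myotubes were challenged with 10 µM simvastatin during compound exposure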
CAL PDZ FP-1: human CAL PDZ-peptide interaction inhibition | Q9HD26 | purified CAL PDZ, TMR-peptide fluorescence polarization, 1 h | inhibition, % at 20 µM | 0.02% of 330,000 active | AID 504414;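 active = highest replicate inhibition of at least 40%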;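 also: plate controls were DMSO neutral control wells for no effect and unlabeled competitor peptide control wells for full effect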
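Material: tagged CAL PDZ protein CerCALP, purified; buffer or medium: sodium phosphate/NaCl buffer pH 7.4 with TCEP, IgG, Thesit; also added: fluorescent TMR peptide probe; schedule: 1 h incubation at room temperature before polarization reading; technique: fluorescence polarization from S- and P-plane intensities, G-factor corrected; control set: unlabelled peptide and DMSO controls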
S100A4 inh HTS: S100A4-myosin IIA interaction inhibition. inhibition, % at 10.7 µM. S100A4/TAMRA-MyoIIA peptide fluorescence polarization. 0.14% of 360,000 active;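 active = mean inhibition of at least 70% across replicates, with every replicate also reaching that level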
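Material: S100A4 monomer protein | Medium: HEPES pH 7.2 with CaCl2, KCl, NaCl, DTT, Triton | Reagent: Labelled myosin peptide probe, 5 nM | Doses: One dose per compound | Times: 5 min incubation before reading | Benchmarks: Neutral control DMSO, positive control TFP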
CDK5 p35 inh: blocks human CDK5/p35 kinase activity | inhibition, % at 10 µM | AID 488839 | 0.01% of 330,000 active | Q00535+Q15078 | Recombinant CDK5/p35, ADP-Glo luminescence, 60 min;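 active = highest replicate inhibition of at least 50% and at least 75% of replicates reaching 50%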;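 also: plate controls were DMSO neutral control for no effect and GW8510 at 10 µM for full effect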
Target sequence (Q00535 whole entry, looked up): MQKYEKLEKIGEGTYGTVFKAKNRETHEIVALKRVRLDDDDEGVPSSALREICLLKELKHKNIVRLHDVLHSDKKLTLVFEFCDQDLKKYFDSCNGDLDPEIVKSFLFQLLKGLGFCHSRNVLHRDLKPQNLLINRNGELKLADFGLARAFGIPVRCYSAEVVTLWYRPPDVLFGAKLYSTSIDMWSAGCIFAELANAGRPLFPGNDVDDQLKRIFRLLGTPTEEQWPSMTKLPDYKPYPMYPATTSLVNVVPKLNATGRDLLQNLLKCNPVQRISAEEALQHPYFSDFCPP
Target sequence (Q15078 whole entry, looked up): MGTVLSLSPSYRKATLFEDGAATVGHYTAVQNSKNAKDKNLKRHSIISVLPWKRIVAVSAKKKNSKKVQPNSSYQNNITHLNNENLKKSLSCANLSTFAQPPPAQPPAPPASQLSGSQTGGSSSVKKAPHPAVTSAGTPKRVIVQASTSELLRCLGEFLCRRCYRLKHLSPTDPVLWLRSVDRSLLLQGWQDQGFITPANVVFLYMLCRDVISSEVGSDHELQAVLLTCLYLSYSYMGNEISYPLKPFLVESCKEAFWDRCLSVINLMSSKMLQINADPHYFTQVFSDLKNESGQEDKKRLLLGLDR
CAL PDZ FP-2: CAL PDZ (human) peptide binding inhibition; Q9HD26; AID 602252; purified CAL PDZ, TMR-peptide fluorescence polarization, 1 h; 0.92% of 300,000 active; inhibition, % at 24.9 µM;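 active = mean inhibition of at least 30% with at least half of replicates also reaching 30%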;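 also: 0% = DMSO neutral control and 100% = excess unlabeled competitor peptide PRC23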
dFosB activator: mouse delta FosB homodimer activation. purified delta FosB, TAMRA-CDK5 oligo fluorescence polarization; percent of positive-control signal above neutral wells. 0.99% of 340,000 active. P13346. activation, % at 25 µM;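 active = mean activation above about 17%, with every replicate also reaching it, limit read from the data, passing the limit was not always enough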
* marks the source's active call; other numbers are inactive results; x = no result shown; ! = a repeat was not active.

SMILES	Statin myotox sup	CAL PDZ FP-1	S100A4 inh HTS	CDK5 p35 inh	CAL PDZ FP-2	dFosB activator
CNc1ccccc1C(=O)OCC(=O)Nc1ccc2c(c1)OCO2	-2	-2	-3	-1	-2	-1
CCOCCCNC(=O)N[C@H](C(=O)OC)C(C)CC (stereo partly specified)	x	0	12	-2	-6	-2
Cc1ccc(-n2nc(C)c(C3(O)C(=O)N(C(C)C)c4ccccc43)c2N)cc1 (stereo unspecified)	x	-1	x	-1	-4	-4
Cc1ccc(-c2nnn(CC(=O)N(Cc3ccc(F)cc3)C(C(=O)NC3CCCC3)c3ccncc3)n2)o1 (stereo unspecified)	9	-2	x	-1	6	2
O=[N+]([O-])c1ccc(O)c(Nc2ncnc3ccccc23)c1	x	-2	-1	0	1	-1
COCc1cc(Sc2cccc(Cl)c2Cl)nc(-c2ccccc2)n1	-11	-1	x	-1	36*	1
O=C(c1ccc(F)cc1)N1CCC(N2CCCCCC2)CC1	145*	0	x	-1	-7	2
CC(C)(O)C#Cc1ccc([C@H]2[C@H](CO)N3CCCCN(C(=O)c4ccc(F)cc4)C[C@@H]23)cc1	x	x	104*	x	x	x
CCOC(=O)C(C)C1(O)c2ccccc2-c2ncccc21 (stereo unspecified)	106*	-1	-2	1	-3	-2
CCOC(=O)C1C(c2cc(OC)c(OC)c(OC)c2)NC(=S)NC1(O)C(F)(F)F (stereo unspecified)	101*	-1	x	-1	-1	-6
Oc1ccc(-c2csc(Nc3ccc4c(c3)OCO4)n2)c(O)c1	132*	0	1	2	-2	-10
O=C(NCC(=O)N(c1ccc2c(c1)OCO2)C(C(=O)NC1CCCC1)c1ccncc1)c1ccco1 (stereo unspecified)	66*	-1	x	-1	-1	0
O=C(NC(=S)NCCN1CCOCC1)c1ccccc1Cl	20	x	x	1	-4	-3
COc1ccc(CN(C)C[C@H]2Oc3ccc(NS(=O)(=O)c4ccc(Cl)cc4)cc3CC(=O)N([C@@H](C)CO)C[C@@H]2C)cc1	86*	x	-13	x	x	x
COc1cc(/C=C2/NC(=O)NC2=O)ccc1OCC(=O)Nc1ccc(F)cc1	5	-2	2	-1	0	6
COc1ccccc1C(=O)NNC(=O)Cc1ccccc1	-2	-1	-3	1	2	2
CSC1=NCCN1C(=O)c1c(-c2ccccc2Cl)noc1C	-13	0	-4	0	3	-8
O=C(C1CC(=O)N(c2ccc3c(c2)OCCO3)C1)N1CCN(S(=O)(=O)c2ccc(F)cc2)CC1 (stereo unspecified)	2	-2	-3	0	68*	-5
CCn1c(CNc2ccc(F)cc2)nnc1SCC(=O)Nc1ccccc1OC	54	-1	x	0	x	2
COc1cccc(C(=O)NNC(=O)CCc2ccccc2)c1	-1	-1	-2	0	3	0
Cc1ccc(Nc2cc(=O)[nH]c(=O)[nH]2)c(C)c1	121*	0	x	-2	1	6
Cc1noc(C)c1S(=O)(=O)N(C)C[C@H]1Oc2c(NC(=O)C3CCCCC3)cccc2C(=O)N([C@@H](C)CO)C[C@H]1C	0	x	-1	x	x	x
CCN(CC)S(=O)(=O)c1cccc(-c2csc(C)n2)c1	4	-1	-4	-1	7	-3
COc1ccc(S(=O)(=O)Nc2c(NC3CCCCC3)c3ccccc3oc2=O)cc1Cl	5	-1	-4	-1	2	-6
Cc1cccc(NC(=O)c2sccc2-n2cccc2)c1C	18	x	-6	-2	32*	-7
SMILES	Statin myotox sup	CAL PDZ FP-1	S100A4 inh HTS	CDK5 p35 inh	CAL PDZ FP-2	dFosB activator
CC1=NC(C)(C)Cc2cc(C)c(C)cc21	x	0	18	-1	54*	-6
COc1cc(NC(=O)CCCNC(=O)c2ccc(Cl)cc2)cc(OC)c1	-8	-1	-4	-1	x	-2
Cc1ccc(NC(=S)Nc2ccc(OC(F)F)c(Cl)c2)cc1F	x	0	1	-1	66*	-7
Cc1ccc2cc(CN(Cc3ccco3)C(=O)c3ccccc3)c(=O)[nH]c2c1C	137*	-1	x	-2	-21	2
O=C(Cn1ccsc1=NC(=O)c1ccco1)c1ccccc1	-19	-2	x	-3	2	-12
COC(C(=O)Nc1ccccc1F)c1ccccc1 (stereo unspecified)	26	0	x	0	0	3
O=C(Nc1ccc(Cl)cc1)Nc1ccccc1CC[N+](=O)[O-]	104*	0	5	-2	-4	7
Cc1ccc(C(C(=O)NC(C)(C)C)N(CC2CCCO2)C(=O)CCC(=O)Nc2ccccn2)cc1 (stereo unspecified)	21	0	-8	1	84*	-9
Cc1ccc(S(=O)(=O)Nc2ccccc2N2CCCCC2)cc1	-39	0	8	-1	-3	-3
COc1cc(-c2noc(-c3ccccc3C(=O)NCc3ccco3)n2)cc(OC)c1OC	100*	0	x	1	-3	-11
CC(C)C[C@H]1CN([C@@H](Cc2ccc(O)cc2)CN2CCC[C@@H]2CN2C(=S)NC[C@@H]2Cc2ccccc2)C(=S)N1CC1CCCCCC1	8	x	-1	x	x	x
COc1cccc(NC(=O)N(C)C[C@H]2Oc3cc(C#CC4(O)CCCC4)ccc3S(=O)(=O)N([C@H](C)CO)C[C@H]2C)c1	2	x	95*	x	x	x
C=CCOc1ccc(Br)cc1/C=N/O	126*	0	x	0	-2	-5
COc1ccc(S(=O)(=O)Nc2ccc3c(c2)CC(=O)N([C@H](C)CO)C[C@H](C)[C@@H](CN(C)CC2CC2)O3)cc1	5	x	118*	x	x	x
CN1CCN(c2ccc3c(c2)C2CC3CCN2C(=O)OCc2ccccc2)CC1 (stereo unspecified)	-11	1	1	1	-5	6
O=C1OC(c2ccccc2)(c2ccccc2)c2ccccc21	2	55*	15	1	4	-8
COc1ccc(C(=O)c2sc3nc(-c4ccccc4)ccc3c2N)cc1OC	-15	x	x	1	0	9
O=C(Nc1ccccc1)C1=C(c2ccccc2)S(=O)(=O)CCS1(=O)=O	x	-1	-9	1	34*	-3
CCOc1ccc(CC(=O)NCC(=O)NCc2cc(=O)n(C)c(=O)n2C)cc1	-3	-1	-5	x	-2	-6
